Data as given in ChEMBL document CHEMBL3739314, “Discovery of Nanomolar Dengue and West Nile Virus Protease Inhibitors Containing a 4-Benzyloxyphenylglycine Residue” (J Med Chem, 2015).
pIC50: −log10 of the molar value.

Assays:
[1] = target: Prothrombin (Homo sapiens) (UniProt P00734); experiment: Inhibition of thrombin (unknown origin) using Boc-Val-Pro-Arg-AMC as substrate at 25 uM preincubated with protein for 15 mins followed by substrate addition measured for 10 mins by continuous fluorimetric assay relative to control
[2] = system: West Nile virus; experiment: Inhibition of West Nile virus NS2B-NS3 protease using 2-Abz-Gly-Leu-Lys-Arg-Gly-Gly-[…]-Tyr-NH2 as substrate at 50 uM preincubated with protein for 15 mins followed by substrate addition measured for 15 mins by FRET assay
How it was run: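 Linked WNV NS2B-NS3 protease (150 nM) was preincubated 15 min with inhibitor (50 μM final) in 50 mM Tris-HCl pH 9, 10% ethylene glycol, 0.0016% Brij 58. […] Percent inhibition was taken from the slope relative to the no-inhibitor control, in triplicate.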

[3] = Inhibition of Dengue virus serotype-2 NS2B-NS3 protease using 2-Abz-Nle-Lys-Arg-Arg-Ser-(3-NO2)-Tyr-NH2 as substrate preincubated with protein for 15 mins followed by substrate addition measured for 15 mins by FRET assay; design: species or system dengue virus type 2
How it was run: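 DENV-2 NS2B-NS3 linked construct at 30 nM (15 nM in some cases), same pH 9 Tris buffer, 15 min preincubation and FRET read-out. Eight inhibitor concentrations spanned 0–1, 0–2, 0–6 or 0–50 μM, with substrate at 50 μM. IC50 was fitted from triplicates.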

[4] = Inhibition of West Nile virus NS2B-NS3 protease using 2-Abz-Gly-Leu-Lys-Arg-Gly-Gly-[…]-Tyr-NH2 as substrate preincubated with protein for 15 mins followed by substrate addition measured for 15 mins by FRET assay
How it was run: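 WNV NS2B-NS3 linked construct at 75 nM (40 nM in one case) in pH 9 Tris buffer, preincubated 15 min with eight inhibitor concentrations (ranges 0–1 up to 0–50 μM). Substrate was 50 μM, with FRET readout over 15 min. IC50 was fitted from triplicates.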

| inhibition [1] | inhibition [2] | pIC50 [3] | pIC50 [4] | SMILES |
| --- | --- | --- | --- | --- |
| < 30% | 87.4% | 6.04 | – | N=C(N)NCCC[C@H](NC(=O)CCc1ccccc1)C(=O)N[C@@H](CCCCN)C(=O)N[C@@H](C(N)=O)c1ccc(OCc2ccccc2)cc1 |
| < 30% | 85.1% | 5.70 | – | N=C(N)NCCC[C@H](NC(=O)c1ccccc1)C(=O)N[C@@H](CCCCN)C(=O)N[C@@H](C(N)=O)c1ccc(OCc2ccc(N)cc2)cc1 |
| < 30% | 98.8% | 7.00 | 6.80 | N=C(N)NCCC[C@H](NC(=O)c1nccs1)C(=O)N[C@@H](CCCCN)C(=O)N[C@@H](C(N)=O)c1ccc(OCc2ccccc2)cc1 |
| < 30% | 85.2% | 6.51 | – | Cc1cccc(COc2ccc([C@@H](NC(=O)[C@H](CCCCN)NC(=O)[C@H](CCCNC(=N)N)NC(=O)c3ccccc3)C(N)=O)cc2)c1 |
| < 30% | 98.7% | 6.52 | 6.36 | N=C(N)NCCC[C@H](NC(=O)c1ccccc1C(F)(F)F)C(=O)N[C@@H](CCCCN)C(=O)N[C@@H](C(N)=O)c1ccc(OCc2ccccc2)cc1 |
| < 30% | 102% | 6.73 | 6.49 | N=C(N)NCCC[C@H](NC(=O)c1ccccc1)C(=O)N[C@@H](CCCCN)C(=O)N[C@@H](C(N)=O)c1ccc(OCc2cccc(Cl)c2)cc1 |
| < 30% | 95.2% | 6.71 | – | N=C(N)NCCC[C@H](NC(=O)c1sccc1Cl)C(=O)N[C@@H](CCCCN)C(=O)N[C@@H](C(N)=O)c1ccc(OCc2ccccc2)cc1 |
| < 30% | 100% | 6.76 | 6.46 | N=C(N)NCCC[C@H](NC(=O)c1cscn1)C(=O)N[C@@H](CCCCN)C(=O)N[C@@H](C(N)=O)c1ccc(OCc2ccccc2)cc1 |
| < 30% | 95.5% | 6.33 | – | N=C(N)NCCC[C@H](NC(=O)c1cccc(F)c1)C(=O)N[C@@H](CCCCN)C(=O)N[C@@H](C(N)=O)c1ccc(OCc2ccccc2)cc1 |
| < 30% | 100% | 6.71 | 6.46 | N=C(N)NCCC[C@H](NC(=O)c1ccccc1)C(=O)N[C@@H](CCCCN)C(=O)N[C@@H](C(N)=O)c1ccc(OCc2ccc(F)cc2)cc1 |
| < 30% | 99% | 6.83 | 6.09 | COc1cccc(COc2ccc([C@@H](NC(=O)[C@H](CCCCN)NC(=O)[C@H](CCCNC(=N)N)NC(=O)c3ccccc3)C(N)=O)cc2)c1 |
| < 30% | 99.9% | 6.40 | 6.67 | N#Cc1ccc(COc2ccc([C@@H](NC(=O)[C@H](CCCCN)NC(=O)[C@H](CCCNC(=N)N)NC(=O)c3ccccc3)C(N)=O)cc2)cc1 |
| < 30% | 102% | 6.84 | 6.31 | N=C(N)NCCC[C@H](NC(=O)c1ccccc1)C(=O)N[C@@H](CCCCN)C(=O)N[C@@H](C(N)=O)c1ccc(OCc2ccc(Cl)cc2)cc1 |
| < 30% | 96.4% | 6.58 | – | N=C(N)NCCC[C@H](NC(=O)c1cccnc1)C(=O)N[C@@H](CCCCN)C(=O)N[C@@H](C(N)=O)c1ccc(OCc2ccccc2)cc1 |
| < 30% | 98.8% | 6.31 | 6.29 | N=C(N)NCCC[C@H](NC(=O)c1ccccc1)C(=O)N[C@@H](CCCCN)C(=O)N[C@@H](C(N)=O)c1ccc(OCC(=O)c2ccccc2)cc1 |
| < 30% | 101% | 6.82 | 6.31 | N=C(N)NCCC[C@H](NC(=O)c1ccccc1)C(=O)N[C@@H](CCCCN)C(=O)N[C@@H](C(N)=O)c1ccc(OCc2c(Cl)cccc2Cl)cc1 |
| < 30% | 92.6% | 6.44 | – | Cc1ccc(C(=O)N[C@@H](CCCNC(=N)N)C(=O)N[C@@H](CCCCN)C(=O)N[C@@H](C(N)=O)c2ccc(OCc3ccccc3)cc2)s1 |
| < 30% | 96.2% | 6.71 | – | N=C(N)NCCC[C@H](NC(=O)c1scc2c1OCCO2)C(=O)N[C@@H](CCCCN)C(=O)N[C@@H](C(N)=O)c1ccc(OCc2ccccc2)cc1 |
| < 30% | 98% | 6.20 | 6.36 | N=C(N)NCCC[C@H](NC(=O)C1CCC1)C(=O)N[C@@H](CCCCN)C(=O)N[C@@H](C(N)=O)c1ccc(OCc2ccccc2)cc1 |
| < 30% | 100% | 6.43 | 6.37 | N=C(N)NCCC[C@H](NC(=O)c1ccc(-c2cccs2)s1)C(=O)N[C@@H](CCCCN)C(=O)N[C@@H](C(N)=O)c1ccc(OCc2ccccc2)cc1 |

| inhibition [1] | inhibition [2] | pIC50 [3] | pIC50 [4] | SMILES |
| --- | --- | --- | --- | --- |
| < 30% | 92.9% | 6.19 | – | N=C(N)NCCC[C@H](NC(=O)c1ccc(F)cc1)C(=O)N[C@@H](CCCCN)C(=O)N[C@@H](C(N)=O)c1ccc(OCc2ccccc2)cc1 |
| < 30% | 98% | 6.96 | 6.53 | N=C(N)NCCC[C@H](NC(=O)c1cccs1)C(=O)N[C@@H](CCCCN)C(=O)N[C@@H](C(N)=O)c1ccc(OCc2ccccc2)cc1 |
| < 30% | 100% | 6.46 | 6.44 | N=C(N)NCCC[C@H](NC(=O)c1ccc(-c2ccccc2)s1)C(=O)N[C@@H](CCCCN)C(=O)N[C@@H](C(N)=O)c1ccc(OCc2ccccc2)cc1 |
| < 30% | 97.1% | 6.74 | – | N=C(N)NCCC[C@H](NC(=O)c1ccccc1)C(=O)N[C@@H](CCCCN)C(=O)N[C@@H](C(N)=O)c1ccc(OCc2ccc(OC(F)(F)F)cc2)cc1 |
| < 30% | 96.3% | 6.15 | – | N=C(N)NCCC[C@H](NC(=O)C1CCCC1)C(=O)N[C@@H](CCCCN)C(=O)N[C@@H](C(N)=O)c1ccc(OCc2ccccc2)cc1 |
| < 30% | 98.6% | 6.52 | 6.40 | N=C(N)NCCC[C@H](NC(=O)c1cc(-c2ccccc2)cs1)C(=O)N[C@@H](CCCCN)C(=O)N[C@@H](C(N)=O)c1ccc(OCc2ccccc2)cc1 |
| < 30% | 99.2% | 6.63 | 6.51 | N=C(N)NCCC[C@H](NC(=O)c1ccccc1)C(=O)N[C@@H](CCCCN)C(=O)N[C@@H](C(N)=O)c1ccc(OCc2ccc(Br)cc2)cc1 |
| < 30% | 85.6% | 6.76 | – | CC(C)(C)c1ccc(COc2ccc([C@@H](NC(=O)[C@H](CCCCN)NC(=O)[C@H](CCCNC(=N)N)NC(=O)c3ccccc3)C(N)=O)cc2)cc1 |
| < 30% | 92.5% | 6.40 | – | N=C(N)NCCC[C@H](NC(=O)c1cc2sccc2s1)C(=O)N[C@@H](CCCCN)C(=O)N[C@@H](C(N)=O)c1ccc(OCc2ccccc2)cc1 |
| < 30% | 95.7% | 6.11 | – | N=C(N)NCCC[C@H](NC(=O)C1CCCCC1)C(=O)N[C@@H](CCCCN)C(=O)N[C@@H](C(N)=O)c1ccc(OCc2ccccc2)cc1 |
| < 30% | 83% | 6.63 | – | N=C(N)NCCC[C@H](NC(=O)c1ccc(C=O)cc1)C(=O)N[C@@H](CCCCN)C(=O)N[C@@H](C(N)=O)c1ccc(OCc2ccccc2)cc1 |
| < 30% | 96.7% | 6.44 | – | N=C(N)NCCC[C@H](NC(=O)c1ccccc1)C(=O)N[C@@H](CCCCN)C(=O)N[C@@H](C(N)=O)c1ccc(OCc2ccccc2Br)cc1 |
| < 30% | 97.4% | 6.79 | – | N=C(N)NCCC[C@H](NC(=O)c1cccc(C=O)c1)C(=O)N[C@@H](CCCCN)C(=O)N[C@@H](C(N)=O)c1ccc(OCc2ccccc2)cc1 |
| < 30% | 97.4% | 6.52 | – | N=C(N)NCCC[C@H](NC(=O)c1cncs1)C(=O)N[C@@H](CCCCN)C(=O)N[C@@H](C(N)=O)c1ccc(OCc2ccccc2)cc1 |
| < 30% | 92.6% | 6.72 | – | N=C(N)NCCC[C@H](NC(=O)c1ccccc1)C(=O)N[C@@H](CCCCN)C(=O)N[C@@H](C(N)=O)c1ccc(OCc2ccc3ccccc3c2)cc1 |
| < 30% | 84.6% | 5.98 | – | CC(=O)c1ccc(C(=O)N[C@@H](CCCNC(=N)N)C(=O)N[C@@H](CCCCN)C(=O)N[C@@H](C(N)=O)c2ccc(OCc3ccccc3)cc2)cc1 |
| < 30% | 94.3% | 6.49 | – | N=C(N)NCCC[C@H](NC(=O)c1sccc1-n1cccc1)C(=O)N[C@@H](CCCCN)C(=O)N[C@@H](C(N)=O)c1ccc(OCc2ccccc2)cc1 |
| < 30% | 96.6% | 6.30 | – | N=C(N)NCCC[C@H](NC(=O)c1cc2ccsc2s1)C(=O)N[C@@H](CCCCN)C(=O)N[C@@H](C(N)=O)c1ccc(OCc2ccccc2)cc1 |
| < 30% | 97% | 6.74 | – | N=C(N)NCCC[C@H](NC(=O)c1ccccc1)C(=O)N[C@@H](CCCCN)C(=O)N[C@@H](C(N)=O)c1ccc(OCc2ccccc2C(F)(F)F)cc1 |
